Ten compounds from ChEMBL document CHEMBL4316595, “Synthesis and structure-activity relationship studies of parthenolide derivatives as potential anti-triple negative breast cancer agents” (Eur J Med Chem, 2019) can be followed below.

pIC50: −log10 of the molar value. Counter-ions that a name gives are not always drawn.

The test system of one data set is Bcap37. Briefly: Antiproliferative activity against human Bcap37 cells measured after 72 hrs by MTT assay. In kind it is functional, cell-based. The settings on record: Bcap37, 72 h. In outline:
(§1)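 MTT antiproliferation assay on human breast cancer lines MDA-MB-231, SUM-159, MCF-7 and Bcap-37 and on mouse 4T1 breast cancer cells. IC50 values were taken from the MTT read-out. Adriamycin served as the positive control.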
(Tetrazolium dyes change colour on reduction, which living cells bring about.)

A further data set has as its system 4T1. In words: Antiproliferative activity against mouse 4T1 cells measured after 72 hrs by MTT assay. The data set is classed as functional, cell-based. The settings on record: 4T1, 72 h. The essentials:
as §1

Data set [1] concerns SUM-159-PT. Briefly: Antiproliferative activity against human SUM159 cells measured after 72 hrs by MTT assay. The data set is classed as functional, cell-based. In outline:
as §1

Data set [2] concerns MDA-MB-231. In words: Antiproliferative activity against human MDA-MB-231 cells measured after 72 hrs by MTT assay. In kind it is functional, cell-based. The settings on record: MDA-MB-231, 72 h. In outline: as §1
A further data set has as its system MCF7. Briefly: Antiproliferative activity against human MCF7 cells measured after 72 hrs by MTT assay. In kind it is functional, cell-based. The note with it: MCF7, 72 h. The essentials:
as §1

The subject of data set [3] is MDA-MB-231. In words: Potency index, ratio of parthenolide IC50 to test compound IC50 for human MDA-MB-231 cells. In kind it is functional.
Another data set deals with NIH3T3. In words: Cytotoxicity against mouse 3T3 cells measured after 72 hrs by MTT assay. The data set is classed as cell-based. The note with it: NIH3T3, 72 h. In outline:
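Cytotoxicity was measured by MTT on normal 3T3 mouse embryonic fibroblasts, with IC50 from the MTT read-out.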

Data set [4] can be described thus: Therapeutic index, ratio of IC50 for mouse 3T3 cells to IC50 for mouse 4T1 cells. In kind it is toxicity. The settings on record: 3T3 cells and 4T1 cells, read-out: Ratio IC50.
Data set [5] concerns SUM-159-PT. Briefly: Induction of apoptosis in human SUM159 cells assessed as early apoptotic cells at 0.5 uM measured after 48 hrs by Annexin-V APC/propidium iodide staining based flow cytometry (reference value: 2.5%). The data set is classed as functional. The essentials:
(§2)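 SUM-159 cells were exposed at 0, 0.2 and 0.5 µM, then stained with annexin V/PI and analysed by flow cytometry. Early apoptosis was annexin V+/PI−, late apoptosis annexin V+/PI+, and total apoptosis was the sum of the two.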
On the technique in general: A flow cytometer gives signals particle by particle.

For data set [6], the system named is SUM-159-PT. Briefly: Induction of apoptosis in human SUM159 cells assessed as viable cells at 0.5 uM measured after 48 hrs by Annexin-V APC/propidium iodide staining based flow cytometry (reference value: 95.9%). In kind it is functional. The settings on record: read-out: Activity. The essentials:
as §2

Data set [7] relates to SUM-159-PT. Briefly: Induction of apoptosis in human SUM159 cells assessed as necrotic cells at 0.5 uM measured after 48 hrs by Annexin-V APC/propidium iodide staining based flow cytometry (reference value: 0.152%). The data set is classed as functional. In outline: as §2
In data set [8] the test system is SUM-159-PT. In words: Induction of apoptosis in human SUM159 cells assessed as late apoptotic cells at 0.5 uM measured after 48 hrs by Annexin-V APC/propidium iodide staining based flow cytometry (reference value: 1.45%). The data set is classed as functional. In outline:
as §2

By pIC50 is commonly meant the negative decadic logarithm of the IC50, by convention in mol/L. A low value points to a high IC50. For `C=C1C(=O)O[C@H]2[C@H]1CC/C(COC(=O)/C=C/c1cc(OC)ccc1OC)=C\CC[C@@]1(C)O[C@@H]21`, the negative logarithm of the IC50 (pIC50) in the data set on Bcap37 is 6.26; with 4T1 it was 6.47; with SUM-159-PT [1], 6.59; with MDA-MB-231 [2], 6.59; with MCF7, 6.59. Further, in the data set on MDA-MB-231 [3], the “Ratio IC50” value is listed as 14.

Turning to `C=C1C(=O)O[C@H]2[C@H]1CC/C(COC(=O)/C=C/c1cc(OC)c(OC)c(OC)c1)=C\CC[C@@]1(C)O[C@@H]21`, the negative-log IC50 (pIC50) is 5.71 in the data set on Bcap37; 6.20 in the data set on 4T1; 6.07 with SUM-159-PT [1]; 6.02 in the data set with MDA-MB-231 [2]; 5.86 in the data set with MCF7.

`C=C1C(=O)O[C@H]2[C@H]1CC/C(COC(=O)/C=C/c1ccc(OC)cc1OC)=C\CC[C@@]1(C)O[C@@H]21`: the pIC50 is 5.94 with Bcap37; 5.85 in the data set on 4T1; 6.10 with SUM-159-PT [1]; 6.26 with MDA-MB-231 [2]; 6.05 with MCF7.

With `C=C1C(=O)O[C@H]2[C@H]1CC/C(COC(=O)/C=C/c1cccc(C(F)(F)F)c1)=C\CC[C@@]1(C)O[C@@H]21`, the negative-log IC50 (pIC50) is 5.73 in the data set with Bcap37; 5.83 with 4T1; 6.19 in the data set on SUM-159-PT [1]; 6.08 with MDA-MB-231 [2]; 5.67 in the data set on MCF7.

In turn, `C=C1C(=O)O[C@H]2[C@H]1CC/C(COC(=O)/C=C/c1ccccc1)=C\CC[C@@]1(C)O[C@@H]21` showed a pIC50 in the data set on MDA-MB-231 [2] of 5.87. Also, in the data set on MDA-MB-231 [3], the “Ratio IC50” value is recorded as 2.

In the case of `COc1cccc2c1C(=O)c1c(O)c3c(c(O)c1C2=O)C[C@@](O)(C(=O)CO)C[C@@H]3O[C@H]1C[C@H](N)[C@H](O)[C@H](C)O1` [DOXORUBICIN HYDROCHLORIDE], the pIC50 was 6.10 in the data set on 4T1, 6.44 in the data set with NIH3T3 and 6.10 in the data set with MDA-MB-231 [2]. Further, the selectivity ratio in [4] turned out to be 0.45.

For `C=C1C(=O)O[C@H]2[C@H]1CC/C(COC(=O)/C=C/c1ccccc1C(F)(F)F)=C\CC[C@@]1(C)O[C@@H]21`, the pIC50 with Bcap37 is 5.72; with 4T1, 5.94; with SUM-159-PT [1], 6.07; in the data set with MDA-MB-231 [2] it was 6.13; with MCF7 it was 5.70.

Consider `C=C1C(=O)O[C@H]2[C@H]1CC/C(COC(=O)/C=C/c1ccccc1OCC)=C\CC[C@@]1(C)O[C@@H]21`, for which the pIC50 with Bcap37 is 6.38; with 4T1, 6.74; in the data set on SUM-159-PT [1] it was 6.68; with MDA-MB-231 [2], 6.47; with MCF7, 6.54. Also, the “Ratio IC50” value in the data set with MDA-MB-231 [3] was 10.

`C=C1C(=O)O[C@@H]2C3O[C@]3(C)CC/C=C(\C)CC[C@@H]12` (some centres not stated): the pIC50 was 5.33 with Bcap37; 5.39 with 4T1; 5.51 with SUM-159-PT [1]; 5.46 with MDA-MB-231 [2]; 5.57 with MCF7. In addition, the Activity is listed as 2.49% in the data set on SUM-159-PT [5], 0.049% in the data set on SUM-159-PT [7] and 1.1% with SUM-159-PT [8]. The viability at 0.5 µM in the data set with SUM-159-PT [6] amounted to 96.4%.

On to `C=C1C(=O)O[C@H]2[C@H]1CC/C(COC(=O)/C=C/c1ccccc1OC)=C\CC[C@@]1(C)O[C@@H]21`, for which the pIC50 is 6.17 in the data set with Bcap37; 6.28 in the data set with 4T1; 6.46 with SUM-159-PT [1]; 6.34 with MDA-MB-231 [2]; 6.38 in the data set on MCF7.
